Source: ChEMBL document CHEMBL1135602 (J Med Chem, 2002)

Columns and labels:
[1] = molecular target: Bifunctional dihydrofolate reductase-thymidylate synthase (Plasmodium falciparum K1) (UniProt P13922); assay: Inhibition of mutant C59R+S108N dihydrofolate reductase (DHFR) relative to Pyr
Plasmodium falciparum [2] = assay: IC50 ratio against Plasmodium falciparum K1CB1/TM4; assay type: functional
[3] = molecular target: Bifunctional dihydrofolate reductase-thymidylate synthase (Plasmodium falciparum K1) (UniProt P13922); assay: Inhibition of Plasmodium falciparum wild-type dihydrofolate reductase (DHFR) relative to Pyrimethamine.
Plasmodium falciparum [4] = assay: In vitro antiplasmodial activity (IC50) against Plasmodium falciparum wtTM4/8.2; assay type: functional, organism-based
[5] = tested on: Bifunctional dihydrofolate reductase-thymidylate synthase (Plasmodium falciparum K1), P13922 [UNDEFINED MUTATION]; assay: Ratio of Inhibition of the S108N mutant of dihydrofolate reductase (DHFR) to inhibition of wild type dihydrofolate reductase.
Bifunctional dihydrofolate reductase-thymidylate synthase (Plasmodium falciparum K1), P13922 [UNDEFINED MUTATION], sequence (P13922 whole entry, looked up, stated change not applied): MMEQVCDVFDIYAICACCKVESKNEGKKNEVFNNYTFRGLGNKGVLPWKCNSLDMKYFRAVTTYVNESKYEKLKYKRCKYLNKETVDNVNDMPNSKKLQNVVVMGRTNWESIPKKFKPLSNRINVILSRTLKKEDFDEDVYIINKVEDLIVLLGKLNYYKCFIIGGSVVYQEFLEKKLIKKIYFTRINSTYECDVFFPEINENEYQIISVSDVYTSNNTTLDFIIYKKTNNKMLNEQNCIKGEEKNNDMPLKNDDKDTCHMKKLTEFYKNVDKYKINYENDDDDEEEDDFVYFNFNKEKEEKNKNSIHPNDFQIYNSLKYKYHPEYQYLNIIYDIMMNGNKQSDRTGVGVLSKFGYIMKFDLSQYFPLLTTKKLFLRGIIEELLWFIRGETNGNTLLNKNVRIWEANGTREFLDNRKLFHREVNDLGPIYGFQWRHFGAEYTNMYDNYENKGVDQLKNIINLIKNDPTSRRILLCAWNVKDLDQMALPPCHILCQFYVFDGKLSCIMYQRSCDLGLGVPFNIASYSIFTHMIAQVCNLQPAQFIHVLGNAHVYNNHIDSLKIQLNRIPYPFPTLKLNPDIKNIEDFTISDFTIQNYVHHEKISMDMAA

[6] = molecular target: Bifunctional dihydrofolate reductase-thymidylate synthase (Plasmodium falciparum K1, UniProt P13922); assay: Inhibition of the C59R+S108N mutant of dihydrofolate reductase (DHFR)
Bifunctional dihydrofolate reductase-thymidylate synthase (Plasmodium falciparum K1, UniProt P13922), sequence (P13922 whole entry): as the sequence (P13922 whole entry, looked up, stated change not applied) above
Outline: (§1)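 Assay at 25 °C: 50 mM TES pH 7.0, 75 mM β-mercaptoethanol, 1 mg/mL BSA, 100 µM H2folate and 100 µM NADPH. NADPH oxidation followed at 340 nm. Ki derived from IC50 as Ki(1+[S]/Km), assuming competitive inhibition.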

[7] = molecular target: Bifunctional dihydrofolate reductase-thymidylate synthase (Plasmodium falciparum K1, UniProt P13922, S108N); assay: Inhibition of the S108N mutant of dihydrofolate reductase (DHFR); outline: as §1
Bifunctional dihydrofolate reductase-thymidylate synthase (Plasmodium falciparum K1, UniProt P13922, S108N), sequence (P13922 whole entry, looked up, stated change not applied): as above

[8] = tested on: Bifunctional dihydrofolate reductase-thymidylate synthase (Plasmodium falciparum K1), P13922 [UNDEFINED MUTATION]; assay: Ratio of Inhibition of the C59R+S108N mutant of dihydrofolate reductase (DHFR) to inhibition of wild type dihydrofolate reductase.
[9] = molecular target: Bifunctional dihydrofolate reductase-thymidylate synthase (Plasmodium falciparum K1) (UniProt P13922); assay: Inhibition of mutant S108N dihydrofolate reductase (DHFR) relative to Pyr
KB = assay: Cytotoxicity against human epidermoid carcinoma KB cell.; assay type: functional, cell-based
BC = assay: Cytotoxicity against human breast cancer cells.; assay type: functional, cell-based
Vero = assay: Cytotoxicity by the selective inhibition against African green monkey kidney […] (vero cells).; assay type: functional, cell-based; conditions: Chlorocebus sabaeus
[10] = Safety ratio is cytotoxicity to vero cells/IC50 K1.; assay type: toxicity, cell-based; conditions: monkey, read-out: Safety ratio
Outline: (§2)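 Ratio of the cytotoxicity IC50 (vero, KB or BC cells, Skehan protocol) to the antiplasmodial IC50 against K1CB1 (C59R+S108N DHFR). […] Label was added at 24 h and cultures ran a further 18-24 h. Final DMSO was 0.1%.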

Plasmodium falciparum [11] = assay: Safety ratio as cytotoxicity in vero cells relative to IC50 TM4; assay type: functional
[12] = Safety ratio is cytotoxicity to KB cells/IC50 K1.; assay type: toxicity, cell-based; conditions: human, KB cells (epidermoid carcinoma); read-out: Safety ratio; outline: as §2
[13] = Safety ratio is cytotoxicity to KB cells/IC50 TM4.; assay type: toxicity, cell-based; conditions: human, KB cells (epidermoid carcinoma); read-out: Safety ratio
Outline: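 Ratio of the cytotoxicity IC50 (KB or BC cells, Skehan protocol) to the antiplasmodial IC50 against TM4/8.2 (wild-type DHFR). […] Label was added after 24 h and cultures ran a further 18-24 h.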

Plasmodium falciparum [14] = assay: In vitro relative antiplasmodial activity (IC50) compared to Pyr against Plasmodium falciparum TM4/8.2 wild-type; assay type: functional
[15] = molecular target: Bifunctional dihydrofolate reductase-thymidylate synthase (Plasmodium falciparum K1) (UniProt P13922); assay: Inhibition of the C59R+S108N mutant of dihydrofolate reductase (DHFR) relative to Pyr.
Outline: (§3)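 Assayed at 25 °C in 50 mM TES pH 7.0, 75 mM β-mercaptoethanol, 1 mg/mL BSA, with 100 µM H2folate and 100 µM NADPH. A340 was followed. Ki was derived from IC50 = Ki(1+[S]/Km), assuming competitive inhibition.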

[16] = molecular target: Bifunctional dihydrofolate reductase-thymidylate synthase (Plasmodium falciparum K1) (UniProt P13922); assay: Inhibition of the wild-type dihydrofolate reductase (DHFR) relative to Pyr.; outline: as §3
Plasmodium falciparum [17] = assay: Relative antiplasmodial activity (IC50) compared to Pyr against Plasmodium falciparum K1CB1 DHFR double-mutant (C59R/S108N); assay type: functional
[18] = molecular target: Bifunctional dihydrofolate reductase-thymidylate synthase (Plasmodium falciparum K1) (UniProt P13922); assay: Inhibition of the S108N mutant of dihydrofolate reductase (DHFR) relative to Pyr.; outline: as §3

Bifunctional dihydrofolate reductase-thymidylate synthase (Plasmodium falciparum K1), sequence (P13922 whole entry, looked up): as the sequence (P13922 whole entry, looked up, stated change not applied) above

Row | Compound | Relative activity [1] | Ratio (Plasmodium falciparum [2]) | Relative activity [3] | IC50 (Plasmodium falciparum [4]) [nM] | Ratio [5] | Ki [6] [nM] | Ki [7] [nM] | Ratio [8] | Relative activity [9] | other results
1 | Nc1ncc(-c2ccccc2)c(N)n1 | 1.4 | 0.9 | 69.8 | 20900 | 1.9 | 76.2 | 81 | 1.8 | 2.8 | –
2 | COc1cc(COc2ccc(Cc3cnc(N)nc3N)cc2)cc(OC)c1OC | – | – | – | 700 | – | – | – | – | – | IC50 (KB): > 250000 nM; IC50 (BC): > 250000 nM; IC50 (Vero): > 250000 nM
3 | CCOc1cc(Cc2cnc(N)nc2N)ccc1OCc1ccccc1 | – | – | – | 500 | – | – | – | – | – | IC50 (KB): 47000 nM; IC50 (BC): 100000 nM; IC50 (Vero): > 250000 nM
4 | CCc1nc(N)nc(N)c1-c1ccc(Cl)cc1Cl | 21.2 | 2 | 21 | 11300 | 93.1 | 1140 | 1170 | 90.6 | 41 | –
5 | COC(=O)CCCc1nc(N)nc(N)c1-c1cccc(Cl)c1 | – | 45.4 | 0.8 | 800 | 3.4 | 2.8 | 1.7 | 5.6 | – | –
6 | COc1cc(Cc2cnc(N)nc2N)cc(OC)c1OCc1ccccc1 | – | 7.1 | – | 4200 | – | 71.9 | 61.9 | – | – | –
7 | Nc1ncc(-c2ccc(Cl)cc2)c(N)n1 | 10.3 | 11.4 | 4 | 2300 | 154 | 556 | 369 | 232 | 12.9 | –
8 | CCc1nc(N)nc(N)c1-c1ccc(Cl)c(Cl)c1 [ETOPRINE] | 0.2 | 290 | 1.7 | 60 | 9 | 12.6 | 9 | 12.6 | 0.3 | –
9 | CCc1nc(N)nc(N)c1-c1cccc(Cl)c1 | […] | […] | […] | 400 | – | […] | 1.6 | – | […] | IC50 (KB): 46000 nM; selectivity ratio [10]: […]; Safety ratio (Plasmodium falciparum [11]): […]; IC50 (BC): 25000 nM; selectivity ratio [12]: […]; IC50 (Vero): 7000 nM; selectivity ratio [13]: […]
10 | COC(=O)CCCc1nc(N)nc(N)c1-c1ccc(Cl)cc1 | 0.5 | 557.5 | 0.5 | 40 | 56.3 | 27.4 | 16.9 | 91.3 | 0.6 | –
11 | Nc1nc(N)c(-c2cccc(Cl)c2)c(CCCc2ccccc2)n1 | – | 4.3 | 2 | 700 | 2.5 | 4.2 | 3 | 3.5 | – | –
12 | COc1cc(Cc2cnc(N)nc2N)cc(OC)c1OC [TRIMETHOPRIM] | – | – | – | – | – | – | – | – | – | IC50 (KB): > 250000 nM; IC50 (BC): > 250000 nM; IC50 (Vero): > 50000 nM
13 | CCc1nc(N)nc(N)c1-c1ccc(-c2ccccc2)cc1 | – | 0.3 | – | 13100 | 2.2 | 730 | 421 | 3.9 | – | Relative activity (Plasmodium falciparum [14]): 163.8; Relative activity [15]: 13.5; Relative activity [16]: 313; Relative activity (Plasmodium falciparum [17]): 0.1; Relative activity [18]: 14.7
14 | Cc1nc(N)nc(N)c1-c1cccc(Cl)c1 | – | 2 | 3.2 | 2400 | 1.7 | 3.1 | 3.2 | 1.6 | – | –
15 | CCc1nc(N)nc(N)c1-c1ccc(OCc2ccc(Cl)cc2Cl)c(OC)c1 | – | – | – | 3700 | – | – | – | – | – | –
16 | Nc1nc(N)c(-c2ccc(Cl)cc2)c(CCCc2ccccc2)n1 | 0.4 | 212 | 1.2 | 50 | 19.9 | 23.3 | 13.9 | 33.3 | 0.5 | –
17 | Cc1nc(N)nc(N)c1-c1ccc(Cl)cc1 | 2.6 | 120.2 | 3.3 | 500 | 51.8 | 142 | 104 | 71 | 3.6 | –
18 | CCOc1c(Br)cc(-c2c(N)nc(N)nc2CC)cc1Br | 9.9 | 4.7 | 11.7 | 3700 | 59.3 | 535 | 415 | 76.3 | 14.5 | –
19 | CCc1nc(N)nc(N)c1-c1ccc(Cl)cc1 [PYRIMETHAMINE] | – | – | – | 80 | – | – | – | – | – | IC50 (KB): 109000 nM; IC50 (BC): > 250000 nM
20 | COC(=O)CCCc1nc(N)nc(N)c1-c1ccccc1 | 0.1 | 78.3 | 1 | 400 | 0.06 | 5.5 | 1.8 | 9.2 | 0.06 | –
21 | Cc1nc(N)nc(N)c1-c1ccccc1 | 0.7 | 4.2 | 18.2 | 7400 | 2.3 | 36.7 | 25.6 | 3.4 | 0.9 | –
22 | CCc1nc(N)nc(N)c1-c1ccc2c(c1)OCO2 | 0.6 | 53.8 | 1.8 | 400 | 15.6 | 34.6 | 17.2 | 31.5 | 0.6 | –
23 | CCCCOc1cc(Cc2cnc(N)nc2N)ccc1OCc1cc(OC)c(OC)c(OC)c1 | – | – | – | 440 | – | – | – | – | – | IC50 (KB): > 50000 nM; IC50 (Vero): > 50000 nM
24 | Nc1ncc(-c2cccc(Cl)c2)c(N)n1 | – | 1.5 | 10.5 | 6000 | 4.2 | 31.6 | 26.3 | 5 | – | –
